Consider two molecules from paper PMC10692386 (Acta Pharmaceutica Sinica. B, 2023).

One data set has as its target CYP2C19 (Homo sapiens, UniProt P33261). Kind of data set: biochemical.
The target in the next data set is hERG potassium channels (Homo sapiens, UniProt Q12809). Kind of data set: hERG channel Qpatch assay in CHO-hERG cells. Format: cell-based. A general note: The hERG channel carries a current that helps repolarise heart muscle cells.
The next data set has as its system HIV-1 mutant Y188L. Kind of data set: Anti-HIV-1 efficacy against mutant Y188L in MT-4 cells. Format: cell-based. Particulars: Human immunodeficiency virus 1, MT4, read-out: EC50 Y188L. In outline:
(§1)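 MT-4 cells were infected with HIV-1 RT mutant strains. EC50 was the concentration giving 50% protection against viral cytopathicity, averaged from at least three independent experiments. Cytotoxicity in mock-infected cultures was read by MTT.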

The next data set relates to HIV-1 mutant E138K. In words: Anti-HIV-1 efficacy against mutant E138K in MT-4 cells. It counts as cell-based. To be noted: Human immunodeficiency virus 1, MT4, read-out: EC50 E138K. An outline of the steps:
as §1

A further data set concerns the target CYP2D6 (Homo sapiens, UniProt P10635). In words: Cytochrome P450 inhibition assay, CYP2D6. It counts as in vitro ADME.
A further data set is described as follows: Acute toxicity assay. It counts as in vivo, ICR mice. To be noted: single intragastric administration of 1.2 g/kg. An outline of the steps: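 ICR mice, 24–28 g, aged 5–6 weeks (4 male, 4 female), were randomised into 4 groups. Test compound was given as a single intragastric dose. Body weight, behaviour and coat colour were followed for 14 days. Mice were then euthanised, and kidney, lung, spleen, liver, heart and brain were HE-stained for histology.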

A further data set has as its target WT HIV-1 RT (Human immunodeficiency virus type 1 group M subtype B, UniProt P03366). Kind of data set: Inhibition of WT HIV-1 RT. Format: biochemical.
Another data set concerns HIV-1 mutant K103N. In words: Anti-HIV-1 efficacy against mutant K103N in MT-4 cells. It counts as cell-based. Particulars: Human immunodeficiency virus 1, MT4, read-out: EC50 K103N. In outline:
as §1

Data set [1] in a line: Cytotoxicity in mock-infected MT-4 cell cultures. It counts as cell-based. To be noted: human, mock-infected MT-4 cells.
Another data set deals with CYP3A4 (Homo sapiens, UniProt P08684). Kind of data set: Cytochrome P450 inhibition assay, CYP3A4. It counts as in vitro ADME.
Data set [2] can be described thus: PK study in Sprague-Dawley rats. Format: in vivo. Particulars: rat, plasma. In outline: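 Six SD rats, 180–220 g, were fasted 12 h and randomised into an intravenous arm (1 mg/kg) and an intragastric arm. Blood was drawn from pre-dose to 720 min into heparin, and plasma was stored at −80 °C. Plasma was precipitated with acetonitrile, dried under nitrogen, reconstituted and assayed by HPLC-MS/MS. PK parameters and bioavailability came from concentration–time data.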

In data set [3] the test system is HIV-1 mutant K103N + Y181C. Kind of data set: Anti-HIV-1 efficacy against mutant K103N + Y181C in MT-4 cells. To be noted: Human immunodeficiency virus 1, MT4, read-out: EC50 K103N + Y181C. It counts as cell-based. In outline: as §1
A further data set can be described thus: Aqueous solubility. It counts as physicochemical.
The subject of a further data set is HIV-1 mutant L100I. In words: Anti-HIV-1 efficacy against mutant L100I in MT-4 cells. Particulars: Human immunodeficiency virus 1, MT4, read-out: EC50 L100I. It counts as cell-based. In outline:
as §1

The next data set has as its system WT HIV-1. In words: Anti-HIV-1 activity in MT-4 cells infected with HIV-1. Format: cell-based.
Another data set relates to HIV-1 mutant Y181C. Kind of data set: Anti-HIV-1 efficacy against mutant Y181C in MT-4 cells. It counts as cell-based. Particulars: Human immunodeficiency virus 1, MT4, read-out: EC50 Y181C. In outline:
as §1

The target in a further data set is CYP2C9 (Homo sapiens, UniProt P11712). Kind of data set: Cytochrome P450 inhibition assay, CYP2C9. It counts as in vitro ADME.
For another data set, the target named is T1, CYP1A2 (Homo sapiens, UniProt P05177).
T1 sequence (P05177 1-516): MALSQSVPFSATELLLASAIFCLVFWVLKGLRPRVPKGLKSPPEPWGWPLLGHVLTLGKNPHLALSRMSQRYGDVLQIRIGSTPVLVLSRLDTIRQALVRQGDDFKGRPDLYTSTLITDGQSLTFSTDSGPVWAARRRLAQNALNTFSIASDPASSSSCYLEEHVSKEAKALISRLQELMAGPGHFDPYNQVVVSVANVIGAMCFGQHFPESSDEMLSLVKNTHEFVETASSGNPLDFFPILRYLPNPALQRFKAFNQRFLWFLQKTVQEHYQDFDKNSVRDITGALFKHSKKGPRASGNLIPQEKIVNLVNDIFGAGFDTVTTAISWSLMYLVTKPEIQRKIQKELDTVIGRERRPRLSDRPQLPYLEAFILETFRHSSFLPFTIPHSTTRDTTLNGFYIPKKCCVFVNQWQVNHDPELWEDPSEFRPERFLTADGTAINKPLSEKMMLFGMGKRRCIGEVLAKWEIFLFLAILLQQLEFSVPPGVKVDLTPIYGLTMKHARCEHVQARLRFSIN
In words: Cytochrome P450 inhibition assay, CYP1A2. Format: in vitro ADME.

In data set [4] the test system is K103N, L100I, E138K, Y181C, and K103N + Y181C. Kind of data set: Anti-HIV-1 efficacy against mutant panel. It counts as cell-based. Particulars: Human immunodeficiency virus 1, read-out: EC50 value range. In outline:
as §1

≈ marks a conversion by molar mass, not a printed value.

Sequence of CYP2D6 (P10635 whole entry): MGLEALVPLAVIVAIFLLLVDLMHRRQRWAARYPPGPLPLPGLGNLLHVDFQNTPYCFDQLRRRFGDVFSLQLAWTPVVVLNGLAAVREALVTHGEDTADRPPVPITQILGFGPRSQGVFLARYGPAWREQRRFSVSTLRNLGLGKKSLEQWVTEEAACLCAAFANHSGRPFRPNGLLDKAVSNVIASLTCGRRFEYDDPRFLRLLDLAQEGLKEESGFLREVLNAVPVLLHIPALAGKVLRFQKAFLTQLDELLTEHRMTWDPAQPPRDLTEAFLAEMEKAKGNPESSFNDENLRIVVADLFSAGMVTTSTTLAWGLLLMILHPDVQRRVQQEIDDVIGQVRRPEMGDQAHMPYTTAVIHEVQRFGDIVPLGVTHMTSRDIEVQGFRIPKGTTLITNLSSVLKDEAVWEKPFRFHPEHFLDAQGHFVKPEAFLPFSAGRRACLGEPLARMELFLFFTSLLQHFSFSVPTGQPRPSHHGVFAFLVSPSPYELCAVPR
Sequence of CYP2C9 (P11712 whole entry): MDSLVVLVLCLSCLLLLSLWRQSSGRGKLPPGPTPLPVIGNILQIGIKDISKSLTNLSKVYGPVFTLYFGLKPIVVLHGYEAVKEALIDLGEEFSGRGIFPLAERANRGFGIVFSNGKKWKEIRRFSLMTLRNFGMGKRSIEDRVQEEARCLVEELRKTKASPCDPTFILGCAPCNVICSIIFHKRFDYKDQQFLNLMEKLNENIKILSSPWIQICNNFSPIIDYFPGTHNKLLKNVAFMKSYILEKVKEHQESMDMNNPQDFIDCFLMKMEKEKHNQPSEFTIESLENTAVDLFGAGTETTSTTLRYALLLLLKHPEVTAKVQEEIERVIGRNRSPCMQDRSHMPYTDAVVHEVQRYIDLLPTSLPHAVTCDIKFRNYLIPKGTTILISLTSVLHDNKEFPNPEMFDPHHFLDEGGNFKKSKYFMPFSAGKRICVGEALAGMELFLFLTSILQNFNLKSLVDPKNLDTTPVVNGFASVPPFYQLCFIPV
Sequence of hERG potassium channels (Q12809 whole entry): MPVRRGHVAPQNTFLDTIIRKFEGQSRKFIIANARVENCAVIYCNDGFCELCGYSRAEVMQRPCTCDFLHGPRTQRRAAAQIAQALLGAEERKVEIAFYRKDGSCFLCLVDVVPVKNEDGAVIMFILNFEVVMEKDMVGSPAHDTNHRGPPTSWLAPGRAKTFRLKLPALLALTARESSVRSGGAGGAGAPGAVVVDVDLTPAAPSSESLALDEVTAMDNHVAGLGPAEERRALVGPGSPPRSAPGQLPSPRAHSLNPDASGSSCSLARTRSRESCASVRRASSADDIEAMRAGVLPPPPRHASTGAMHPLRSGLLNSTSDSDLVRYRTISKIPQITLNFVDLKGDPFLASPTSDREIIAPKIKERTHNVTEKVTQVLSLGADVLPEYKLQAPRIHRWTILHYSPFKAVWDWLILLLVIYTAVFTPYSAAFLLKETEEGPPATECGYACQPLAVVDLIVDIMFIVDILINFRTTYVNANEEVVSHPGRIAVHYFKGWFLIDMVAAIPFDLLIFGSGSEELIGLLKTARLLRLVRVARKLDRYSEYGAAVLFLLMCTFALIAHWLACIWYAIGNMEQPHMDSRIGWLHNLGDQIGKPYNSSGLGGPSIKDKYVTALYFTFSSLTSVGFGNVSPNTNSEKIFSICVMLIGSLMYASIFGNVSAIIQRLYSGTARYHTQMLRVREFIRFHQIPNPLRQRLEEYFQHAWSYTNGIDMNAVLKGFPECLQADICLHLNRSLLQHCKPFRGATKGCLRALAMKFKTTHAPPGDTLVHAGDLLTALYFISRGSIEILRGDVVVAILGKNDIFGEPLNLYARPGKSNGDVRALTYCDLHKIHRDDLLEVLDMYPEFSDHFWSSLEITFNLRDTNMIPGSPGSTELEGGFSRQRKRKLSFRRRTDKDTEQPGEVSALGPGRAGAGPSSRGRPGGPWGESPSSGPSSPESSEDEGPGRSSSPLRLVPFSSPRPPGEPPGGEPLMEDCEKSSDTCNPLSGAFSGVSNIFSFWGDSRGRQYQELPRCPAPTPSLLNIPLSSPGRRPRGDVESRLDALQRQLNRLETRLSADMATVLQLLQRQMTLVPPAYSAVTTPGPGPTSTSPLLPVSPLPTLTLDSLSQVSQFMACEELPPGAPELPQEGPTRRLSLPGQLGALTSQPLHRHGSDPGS
Sequence of CYP2C19 (P33261 whole entry): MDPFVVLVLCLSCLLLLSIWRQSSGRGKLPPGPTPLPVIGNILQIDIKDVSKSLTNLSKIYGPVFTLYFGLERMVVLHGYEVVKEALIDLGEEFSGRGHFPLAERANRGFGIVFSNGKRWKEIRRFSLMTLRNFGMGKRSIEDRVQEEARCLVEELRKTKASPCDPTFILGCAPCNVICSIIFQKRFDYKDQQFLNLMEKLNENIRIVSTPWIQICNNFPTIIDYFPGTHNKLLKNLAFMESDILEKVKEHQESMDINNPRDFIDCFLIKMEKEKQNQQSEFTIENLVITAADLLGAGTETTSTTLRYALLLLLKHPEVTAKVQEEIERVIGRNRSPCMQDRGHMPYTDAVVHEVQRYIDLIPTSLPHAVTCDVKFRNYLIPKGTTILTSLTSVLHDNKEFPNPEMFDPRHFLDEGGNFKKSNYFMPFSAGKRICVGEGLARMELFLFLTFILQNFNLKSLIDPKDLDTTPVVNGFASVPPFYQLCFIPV
Sequence of CYP3A4 (P08684 whole entry): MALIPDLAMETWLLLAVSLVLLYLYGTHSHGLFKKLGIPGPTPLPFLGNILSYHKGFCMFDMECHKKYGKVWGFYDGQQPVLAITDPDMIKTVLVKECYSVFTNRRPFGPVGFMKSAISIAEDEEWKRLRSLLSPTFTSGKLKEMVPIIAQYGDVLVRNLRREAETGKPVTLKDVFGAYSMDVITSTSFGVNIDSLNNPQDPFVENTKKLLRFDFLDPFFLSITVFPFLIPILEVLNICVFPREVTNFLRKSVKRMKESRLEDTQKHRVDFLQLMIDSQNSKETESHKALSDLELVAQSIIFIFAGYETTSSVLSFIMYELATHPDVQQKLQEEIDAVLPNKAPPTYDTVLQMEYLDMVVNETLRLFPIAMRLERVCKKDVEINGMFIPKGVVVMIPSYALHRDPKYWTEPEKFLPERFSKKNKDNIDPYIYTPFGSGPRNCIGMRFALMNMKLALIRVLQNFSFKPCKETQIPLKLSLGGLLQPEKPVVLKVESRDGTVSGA

The IC50 is the midpoint of a concentration-inhibition curve. Read a low IC50 as greater potency. The term EC50 denotes the concentration that produces a half-maximal response. One may read the CC50 as the concentration at which the toxic effect on the cells reaches its halfway point. Low values mean greater toxicity to the cells, high ones lower toxicity to the cells. As a reminder, the Cmax is the maximum level reached in the sampled fluid or tissue. As usually defined, the Tmax is the time at which the peak concentration occurs. One may read the half-life as the time in which the quantity being followed falls by half. Higher therefore signals slow loss. What is called AUC is concentration integrated over time. Higher therefore signals more exposure. A word on the MRT: it is the average time that molecules of a dose stay in the body. Broadly, the bioavailability is the share of a dose that reaches the circulation, judged against a reference dose that is usually intravenous. One may read the solubility as the concentration that dissolves in the medium under given conditions. Lower therefore signals little dissolved substance. Regarding `Cn1c(Cn2ccc(C(F)(F)F)c(Oc3cccc4cnccc34)c2=O)n[nH]c1=O` [7w], the IC50 against CYP2C19 was 26800 nM; against hERG potassium channels, > 40000 nM; on CYP2D6 it was > 50000 nM; on WT HIV-1 RT, 120 ± 7 nM; against CYP3A4 it was > 50000 nM; against CYP2C9, 19600 nM. Moreover, the IC50 against CYP1A2 was > 50000 nM. The EC50 in the data set with HIV-1 mutant Y188L came to 5350 ± 2150 nM; in the data set with HIV-1 mutant E138K it was 49 ± 13 nM; in the data set with HIV-1 mutant K103N it was 71 ± 19 nM; in data set [3], 140 ± 90 nM; in the data set with HIV-1 mutant L100I it was 38 ± 17 nM; in the data set on WT HIV-1 (Human immunodeficiency virus 1, MT4), 22 ± 10 nM. The EC50 is 50 ± 11 nM with HIV-1 mutant Y181C and 35 to 140 nM in data set [4]. The “Pathological damage of six main organs (HE staining)” value in “Acute toxicity assay” (after 14 days) is recorded as “no obvious pathological damage”. Besides, in “Acute toxicity assay” (observed 14 days), the Behavior and weight entry is “normal behavior and weight”. In the data set “Acute toxicity assay” (observed 14 days), the Mortality result is listed as “did not result in any fatalities”. Besides, the cytotoxic concentration (CC50) in [1] was determined as 274000 ± 10600 nM. Also, the Cmax is 456 ± 51.1 ng/mL in data set [2] (iv, 1 mg/kg) and 2888 ± 9.71 ng/mL in [2] (po, 5 mg/kg). Besides, the Tmax in data set [2] (iv, 1 mg/kg) came to 4.98 min; in [2] (po, 5 mg/kg), 25 ± 8.64 min. For the same molecule, the half-life was 17.4 ± 12.6 min in data set [2] (iv, 1 mg/kg) and 107 ± 17.4 min in data set [2] (po, 5 mg/kg). Moreover, the AUC in [2] (iv, 1 mg/kg, AUC0‒t, 1.0 mg/kg (i.v.)) was 229 ± 45.3 ng·h/mL; in data set [2] (iv, 1 mg/kg, AUC0‒∞, 1.0 mg/kg (i.v.)), 230 ± 46 ng·h/mL; in [2] (po, 5 mg/kg, AUC0‒t, 5.0 mg/kg (p.o.)) it was 304 ± 24.5 ng·h/mL; in data set [2] (po, 5 mg/kg, AUC0‒∞, 5.0 mg/kg (p.o.)), 312 ± 25.3 ng·h/mL. Moreover, the MRT in data set [2] (iv, 1 mg/kg, MRT0‒t, 1.0 mg/kg (i.v.)) came out at 21.1 ± 2.5 min; in [2] (iv, 1 mg/kg, MRT0‒∞, 1.0 mg/kg (i.v.)), 22 ± 28 min; in data set [2] (po, 5 mg/kg, MRT0‒t, 5.0 mg/kg (p.o.)) it was 70.2 ± 9.18 min; in data set [2] (po, 5 mg/kg, MRT0‒∞, 5.0 mg/kg (p.o.)), 85.2 ± 8.4 min. The molecule further came in with a bioavailability in data set [2] (po, 5 mg/kg) of 27.1 ± 0.0219%. The solubility in the data set “Aqueous solubility” (pH 2, aqueous buffer) was found to be 4470 µg/mL (≈ 10700 µM); in the data set “Aqueous solubility” (pH 7, aqueous buffer), 38 µg/mL (≈ 91.1 µM); in “Aqueous solubility” (pH 7.4, aqueous buffer) it was 53 µg/mL (≈ 127 µM). In addition, the SI with WT HIV-1 (selectivity index, the ratio of CC50/EC50, WT HIV-1) is on record as 12,497.73.
On to `COc1ccc2c(c1)[C@]13CCCC[C@@H]1[C@H](C2)N(C)CC3` [Dextromethorphan, reference compound], for which the IC50 against CYP2D6 amounted to 48.2 nM.
